Values after ≈ are worked out from the molar mass of the structure shown.
Experiments:
Enterococcus faecium = test: Antibacterial activity against Enterococcus faecium UC12712 by broth microdilution method; assay type: functional
In short: (§1)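 Broth microdilution MIC following National Committee for Clinical Laboratory Standards methods. Plasmid-borne GyrB in transformed S. aureus strains was overexpressed by adding 100 ng/ml doxycycline.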

Staphylococcus aureus [1] = test: Antibacterial activity against Staphylococcus aureus UC9218 by broth microdilution method in presence of 50% serum; assay type: functional; in short: as §1
Pseudomonas aeruginosa = test: Antibacterial activity against Pseudomonas aeruginosa UC6676 by broth microdilution method; assay type: functional; in short: as §1
Escherichia coli = test: Antibacterial activity against Escherichia coli UC6674 by broth microdilution method; assay type: functional; in short: as §1
Moraxella catarrhalis = test: Antibacterial activity against Moraxella catarrhalis UC3067 by broth microdilution method; assay type: functional; in short: as §1
Staphylococcus aureus [2] = test: Antibacterial activity against methicillin and ciprofloxacin-resistant Staphylococcus aureus UC12673 by broth microdilution method; assay type: functional; in short: as §1
[3] = tested on: Staphylococcus epidermidis; test: Antibacterial activity against methicillin and ciprofloxacin-resistant Staphylococcus epidermidis UC12084 by broth microdilution method; assay type: functional; in short: as §1
Streptococcus pneumoniae [4] = test: Antibacterial activity against ciprofloxacin-resistant Streptococcus pneumoniae by broth microdilution method; assay type: functional; in short: as §1
Streptococcus pneumoniae [5] = test: Antibacterial activity against Streptococcus pneumoniae by broth microdilution method; assay type: functional; in short: as §1
Staphylococcus aureus [6] = test: Antibacterial activity against methicillin-resistant Staphylococcus aureus by broth microdilution method; assay type: functional; in short: as §1
Haemophilus influenzae = test: Antibacterial activity against Haemophilus influenzae UC30063 by broth microdilution method; assay type: functional; in short: as §1
Staphylococcus aureus [7] = test: Antibacterial activity against methicillin-resistant Staphylococcus aureus UC9213 by broth microdilution method; assay type: functional; in short: as §1
Klebsiella pneumoniae = test: Antibacterial activity against Klebsiella pneumoniae UC12081 by broth microdilution method; assay type: functional; in short: as §1
Enterococcus faecalis = test: Antibacterial activity against Enterococcus faecalis UC9217 by broth microdilution method; assay type: functional; in short: as §1
Staphylococcus aureus [8] = test: Antibacterial activity against methicillin-susceptible Staphylococcus aureus by broth microdilution method; assay type: functional; in short: as §1
Streptococcus pneumoniae [9] = test: Antibacterial activity against Streptococcus pneumoniae UC9912 by broth microdilution method; assay type: functional; in short: as §1
Staphylococcus aureus [10] = test: Antibacterial activity against ciprofloxacin-resistant Staphylococcus aureus by broth microdilution method; assay type: functional; in short: as §1
Streptococcus pyogenes = test: Antibacterial activity against Streptococcus pyogenes UC152 by broth microdilution method; assay type: functional; in short: as §1
Streptococcus pneumoniae [11] = test: Antibacterial activity against Streptococcus pneumoniae UC15142 by broth microdilution method; assay type: functional; in short: as §1
Staphylococcus aureus [12] = test: Antibacterial activity against Staphylococcus aureus UC9218 by broth microdilution method in presence of 25% serum; assay type: functional; in short: as §1
Staphylococcus aureus [13] = test: Antibacterial activity against methicillin-susceptible Staphylococcus aureus UC9218 by broth microdilution method; assay type: functional; in short: as §1
[14] = Inhibition of Escherichia coli DNA gyrase by gel electrophoresis
Staphylococcus aureus [15] = test: Antimicrobial activity against methicillin-resistant Staphylococcus aureus SUAR 1015-01 harboring gyrA S84L, parC S80F and parE S189R mutant gene by broth microdilution method; assay type: functional; in short: as §1
Staphylococcus aureus [16] = test: Antimicrobial activity against Staphylococcus aureus USA200 harboring […] S84L and parC R400C mutant gene by broth microdilution method; assay type: functional; in short: as §1
Staphylococcus aureus [17] = test: Antibacterial activity against ciprofloxacin-resistant Staphylococcus aureus ATCC 29213 by broth microdilution method; assay type: functional; in short: as §1
Staphylococcus aureus [18] = test: Antimicrobial activity against Staphylococcus aureus MW2 harboring parC R400C mutant gene by broth microdilution method; assay type: functional; in short: as §1
Staphylococcus aureus [19] = test: Antibacterial activity against methicillin-resistant Staphylococcus aureus UC9213 in orally dosed lethal systemic CF-1 mouse infection model; assay type: functional; details: UC9213, po
In short: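 Lethal systemic infection in female CF-1 mice (20 g), infected intraperitoneally with enough bacteria to kill 90–100% of untreated mice. Thawed cultures were suspended in brain heart infusion broth with 4% (wt/vol) dried brewer's yeast. Drug given orally or subcutaneously at 1 and 5 h postinfection, at five or more dose levels, six mice per level. Survival followed for 1 week; ED50 by probit analysis.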

Staphylococcus aureus [20] = test: Antibacterial activity against quinoline pyrimidine trione-resistant Staphylococcus aureus ATCC 29213 by broth microdilution method; assay type: functional; in short: as §1
Staphylococcus aureus [21] = test: Antimicrobial activity against Staphylococcus aureus 286607-R1 by broth microdilution method; assay type: functional; in short: as §1
Staphylococcus aureus [22] = test: Antimicrobial activity against Staphylococcus aureus RN4220 expressing gyrB D437N mutant gene by broth microdilution method; assay type: functional; in short: as §1
[23] = Inhibition of Escherichia coli DNA topoisomerase 4 by gel electrophoresis
Staphylococcus aureus [24] = test: Antimicrobial activity against Staphylococcus aureus 286607-R1 harboring wild type gyrB by broth microdilution method; assay type: functional; in short: as §1

| SMILES | MIC (Enterococcus faecium) [µg/mL] | MIC (Staphylococcus aureus [1]) [µg/mL] | MIC (Pseudomonas aeruginosa) [µg/mL] | MIC (Escherichia coli) [µg/mL] | MIC (Moraxella catarrhalis) [µg/mL] | MIC (Staphylococcus aureus [2]) [µg/mL] | MIC [3] [µg/mL] | MIC50 (Streptococcus pneumoniae [4]) [µg/mL] | MIC90 (Streptococcus pneumoniae [4]) [µg/mL] | MIC50 (Streptococcus pneumoniae [5]) [µg/mL] | MIC90 (Streptococcus pneumoniae [5]) [µg/mL] | MIC50 (Staphylococcus aureus [6]) [µg/mL] | MIC90 (Staphylococcus aureus [6]) [µg/mL] | MIC (Haemophilus influenzae) [µg/mL] | MIC (Staphylococcus aureus [7]) [µg/mL] | MIC (Klebsiella pneumoniae) [µg/mL] | MIC50 (Staphylococcus aureus [8]) [µg/mL] | MIC90 (Staphylococcus aureus [8]) [µg/mL] | MIC50 (Staphylococcus aureus [10]) [µg/mL] | MIC90 (Staphylococcus aureus [10]) [µg/mL] | other results |
| --- | --- | --- | --- | --- | --- | --- | --- | --- | --- | --- | --- | --- | --- | --- | --- | --- | --- | --- | --- | --- | --- |
| C[C@@H]1CN2c3ccc([N+](=O)[O-])cc3CC3(C(=O)NC(=O)NC3=O)[C@H]2[C@H](C)O1 | 4 (≈ 10.7 µM) | 1 | > 64 | 2 (≈ 5.34 µM) | 1 (≈ 2.67 µM) | 0.5 (≈ 1.34 µM) | 0.5 (≈ 1.34 µM) | 2 (≈ 5.34 µM) | 4 (≈ 10.7 µM) | 2 (≈ 5.34 µM) | 4 (≈ 10.7 µM) | 0.5 (≈ 1.34 µM) | 0.5 (≈ 1.34 µM) | 0.125 (≈ 0.334 µM) | 0.5 (≈ 1.34 µM) | > 64 | 0.5 (≈ 1.34 µM) | 0.5 (≈ 1.34 µM) | 0.5 (≈ 1.34 µM) | 0.5 (≈ 1.34 µM) | MIC (Enterococcus faecalis): 2 µg/mL (≈ 5.34 µM); MIC (Streptococcus pneumoniae [9]): 2 µg/mL (≈ 5.34 µM); MIC (Streptococcus pyogenes): 1 µg/mL (≈ 2.67 µM); MIC (Streptococcus pneumoniae [11]): 2 µg/mL (≈ 5.34 µM); MIC (Staphylococcus aureus [12]): 0.5 µg/mL; MIC (Staphylococcus aureus [13]): 0.25 µg/mL (≈ 0.668 µM) |
| C[C@H]1CN2c3ccc([N+](=O)[O-])cc3CC3(C(=O)NC(=O)NC3=O)[C@@H]2[C@@H](C)O1 | > 64 | > 128 | > 64 | > 128 | > 64 | > 64 | > 64 | > 64 | > 64 | > 64 | > 64 | > 64 | > 64 | > 128 | > 64 | > 64 | > 64 | > 64 | 64 (≈ 171 µM) | > 64 | MIC (Streptococcus pneumoniae [4]): > 64 µg/mL; MIC (Streptococcus pneumoniae [5]): > 64 µg/mL; MIC (Staphylococcus aureus [6]): > 64 µg/mL; MIC (Enterococcus faecalis): > 128 µg/mL; MIC (Staphylococcus aureus [8]): > 64 µg/mL; MIC (Streptococcus pneumoniae [9]): > 128 µg/mL; MIC (Staphylococcus aureus [10]): 64 µg/mL (≈ 171 µM); MIC (Streptococcus pyogenes): > 64 µg/mL; MIC (Streptococcus pneumoniae [11]): > 128 µg/mL; MIC (Staphylococcus aureus [12]): 128 µg/mL; MIC (Staphylococcus aureus [13]): 128 µg/mL (≈ 342 µM) |
| O=C(O)c1cn(C2CC2)c2cc(N3CCNCC3)c(F)cc2c1=O [CIPROFLOXACIN] |  |  |  |  |  |  |  | 32 (≈ 96.6 µM) | 64 (≈ 193 µM) | 1 (≈ 3.02 µM) | 2 (≈ 6.04 µM) | 0.25 (≈ 0.754 µM) | 32 (≈ 96.6 µM) |  |  |  | 0.125 (≈ 0.377 µM) | 0.25 (≈ 0.754 µM) | 16 (≈ 48.3 µM) | > 64 | IC50 [14]: 100 nM; MIC (Staphylococcus aureus [15]): 64 µg/mL (≈ 193 µM); MIC (Staphylococcus aureus [16]): 8 µg/mL (≈ 24.1 µM); MIC (Staphylococcus aureus [17]): 8 µg/mL (≈ 24.1 µM); MIC (Staphylococcus aureus [18]): 0.25 µg/mL (≈ 0.754 µM); ED50 (Staphylococcus aureus [19]): 10 mg/kg; MIC (Staphylococcus aureus [20]): 0.5 µg/mL (≈ 1.51 µM); MIC (Staphylococcus aureus [21]): 0.25 µg/mL (≈ 0.754 µM); MIC (Staphylococcus aureus [22]): 0.25 µg/mL (≈ 0.754 µM); IC50 [23]: 1000 nM; MIC (Staphylococcus aureus [24]): 0.25 µg/mL (≈ 0.754 µM) |

From ChEMBL document CHEMBL1275477, “Discovery and characterization of QPT-1, the progenitor of a new class of bacterial topoisomerase inhibitors” (Antimicrob Agents Chemother, 2008)
